Assay results collected from several papers.
Compare with care: the assays were run in different laboratories.
Cell line: A549
Observed: cell growth or viability

O=C(CN1C(=O)/C(=C/c2cccc(F)c2)SC1=S)Nc1ccccc1 — inhibition (MTT; 10 µM): 26.1%
O=C1Nc2ccc(F)cc2/C1=N/NC(=O)c1cc2ccccc2[nH]1 — inhibition (30 µM): 6.9%
O=C(CN1C(=O)/C(=C/c2cccc([N+](=O)[O-])c2)SC1=S)Nc1ccccc1 — inhibition (MTT; 10 µM): 22.2%
Cc1ccc2c(c1)C(=NNc1nnc(Cc3ccccc3)c3ccccc13)C(=O)N2 — inhibition (30 µM): 85%
COc1ccccc1/C=C1\SC(=S)N(CC(=O)Nc2ccccc2)C1=O — inhibition (MTT; 10 µM): 38.3%
Cc1c(-c2cccc(C(F)(F)F)c2)sc2[nH]c(=O)n([C@H](C)c3cccc4ccccc34)c(=O)c12 — inhibition (10 µM): > 80%
COc1cc(CNC(=O)CCCC/C=C/C(C)C)ccc1O — inhibition (SRB; 10 µM): 0%
Cn1c(=O)c(NN=C2C(=O)Nc3ccccc32)nc2ccccc21 — inhibition (30 µM): 95.2%
O=C(N/N=C1\C(=O)N(c2ccccc2)c2ccccc21)c1cc2ccccc2[nH]1 — inhibition (30 µM): 98.5%
COc1ccc(-c2nc(NN=C3C(=O)Nc4ccccc43)c3ccccc3n2)cc1OC — inhibition (30 µM): 58.6%
COc1ccc(/C=C2\SC(=S)N(CC(=O)Nc3ccccc3)C2=O)cc1 — inhibition (MTT; 10 µM): 23%
COc1cc2ncnc(NN=C3C(=O)Nc4ccccc43)c2cc1OC — inhibition (30 µM): 32.9%
O=C1Nc2ccc(Br)cc2/C1=N/NC(=O)c1cc2ccccc2[nH]1 — inhibition (30 µM): 77%
O=C(CN1C(=O)/C(=C/c2ccc(O)cc2)SC1=S)Nc1ccccc1 — inhibition (MTT; 10 µM): 29.6%
O=C1Nc2ccccc2/C1=N/NC(=O)c1cc2ccccc2[nH]1 — inhibition (30 µM): 90.9%
O=C(CN1C(=O)/C(=C/c2cccc(Br)c2)SC1=S)Nc1ccccc1 — inhibition (MTT; 10 µM): 25.8%
COc1ccc2c(c1)/C(=N/NC(=O)c1cc3ccccc3[nH]1)C(=O)N2C — inhibition (30 µM): 97.4%
COc1ccc(-c2nc(NN=C3C(=O)Nc4ccc(Br)cc43)c3ccccc3n2)cc1OC — inhibition (10 µM): 77.1%
CN1C(=O)/C(=N\NC(=O)c2cc3ccccc3[nH]2)c2ccccc21 — inhibition (30 µM): 94.9%
COc1cc2ncnc(NN=C3C(=O)Nc4ccc(F)cc43)c2cc1OC — inhibition (10 µM): 7.1%
